# In PMC3790647 (Clinical cancer research : an official journal of the …, 2013):
# Marks after values point to notes of the source that are not given here.
# How the values were obtained:
# [1] = test system: rodent and human cancer cell lines; conditions: large variety of cell lines; ref Investigator’s Brochure, version 5, 2010; cited from earlier work
# HeLa cells = conditions: ref Investigator’s Brochure, version 5, 2010; cited from earlier work
# advanced solid tumors = assay: Tumor response by RECIST 1.0; format: in vivo, human
# In short: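 Patients with at least one RECIST-measurable lesion and progressive disease at entry had CT and/or MRI every 8 weeks for up to 6 months of treatment, then every 12 weeks. Response was scored by RECIST 1.0. Dosing was oral once daily on days 1–5 every 14 days, 100–800 mg.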
# [2] = Plasma pharmacokinetics of resminostat in patients; format: in vivo, human; conditions: for half-life / AUC / AUC(0-inf) / Tmax / Cmax: human, plasma
# In short: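 Oral capsules (100–800 mg) were taken once daily within 30 min after a light meal with 240 ml water, with a 1 h post-dose fast on PK days. Day 1 blood was drawn pre-dose to 24 h (15 min–10 h series plus 24 h); days 5 and 47, pre-dose to 8 h. Samples (2 ml EDTA) were kept on ice, spun 10 min at 2700 × g at 4°C, and plasma stored at −80°C. Analysis used validated HPLC-MS/MS and non-compartmental (extravascular) analysis, with AUC0-∞, Cmax and t½ log-transformed.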
# [3] = test system: relapsed/refractory Hodgkin lymphoma; conditions: cited from earlier work
compound,measurement,setting,value
CN(C)Cc1ccc(S(=O)(=O)n2ccc(/C=C/C(=O)NO)c2)cc1 [resminostat],Concentrations that inhibit proliferation,[1],sub-to-low micromolar
same,Induction of histone H3 hyperacetylation and endogenous p21waf1,HeLa cells,dose-dependent induction
same,Patients who achieved SD,advanced solid tumors; 600 mg dose group,Three of 3
same,Patients with stable disease (SD) lasting >8 weeks,"advanced solid tumors; all dose levels, 95% CI: 34–80",58%
same,Reduction in the sum of the longest diameters of tumor target lesions,advanced solid tumors; one patient with metastatic thymoma,27%
same,Time on study with SD,"advanced solid tumors; patient with liposarcoma, 31 cycles",14.2 months
same,Change in AUC and Cmax between treatment days 1 and 5,[2]; all studied dose levels,no significant change
same,"Time at which peak plasma concentration Cmax was attained, median value","[2]; day 1, single dosing, all doses",2 h
same,Clearance,"[2]; day 1, single oral administration, 100 mg, N=3, geometric mean (68% range), free-base","80900 (51600, 127000) mL/h"
same,Clearance,"[2]; day 1, single oral administration, 200 mg, N=3, geometric mean (68% range), free-base","53800 (45000, 64300) mL/h"
same,Clearance,"[2]; day 1, single oral administration, 400 mg, N=3, geometric mean (68% range), free-base","52500 (50600, 54400) mL/h"
same,Clearance,"[2]; day 1, single oral administration, 600 mg, N=3, geometric mean (68% range), free-base","41400 (32200, 53300) mL/h"
same,Clearance,"[2]; day 1, single oral administration, 800 mg, N=7, geometric mean (68% range), free-base","37700 (29500, 48200) mL/h"
same,Clearance,"[2]; day 5, multiple oral administration, 100 mg, N=3, geometric mean (68% range), free-base","75100 (51000, 110000) mL/h"
same,Clearance,"[2]; day 5, multiple oral administration, 200 mg, N=3, geometric mean (68% range), free-base","59500 (45500, 77800) mL/h"
same,Clearance,"[2]; day 5, multiple oral administration, 400 mg, N=3, geometric mean (68% range), free-base","49300 (39900, 61000) mL/h"
same,Clearance,"[2]; day 5, multiple oral administration, 600 mg, n = 2, geometric mean (68% range), free-base","31100 (27100, 35600)^b mL/h"
same,Clearance,"[2]; day 5, multiple oral administration, 800 mg, N=6, geometric mean (68% range), free-base","41200 (29900, 56800) mL/h"
same,half-life,"[2]; oral, Terminal plasma elimination half-life, range, day 1, all doses",2.35 to 4.41 h
same,AUC,"[2]; po, 100 mg",1.33 µg·h/mL
same,AUC(0-inf),"[2]; po, 100 mg",1.24 µg·h/mL
same,Tmax,"[2]; po, 100 mg",2 h
same,Cmax,"[2]; po, 100 mg, day 1, single oral administration, 100 mg, N=3, geometric mean (68% range), free-base",0.487 µg/mL
same,Cmax,"[2]; po, 100 mg, day 5, multiple oral administration, 100 mg, N=3, geometric mean (68% range), free-base",0.373 µg/mL
same,half-life,"[2]; po, 100 mg, Half-life, day 1, single oral administration, 100 mg, N=3, geometric mean (68% range), free-base",3.77 h
same,AUC,"[2]; po, 200 mg",3.36 µg·h/mL
same,AUC(0-inf),"[2]; po, 200 mg",3.72 µg·h/mL
same,Tmax,"[2]; po, 200 mg",2 h
same,Cmax,"[2]; po, 200 mg, day 1, single oral administration, 200 mg, N=3, geometric mean (68% range), free-base",1.47 µg/mL
same,Cmax,"[2]; po, 200 mg, day 5, multiple oral administration, 200 mg, N=3, geometric mean (68% range), free-base",1.06 µg/mL
same,half-life,"[2]; po, 200 mg, Half-life, day 1, single oral administration, 200 mg, N=3, geometric mean (68% range), free-base",3.12 h
same,AUC,"[2]; po, 400 mg",8.11 µg·h/mL
same,AUC(0-inf),"[2]; po, 400 mg",7.63 µg·h/mL
same,Tmax,"[2]; po, 400 mg",2.5 h
same,Cmax,"[2]; po, 400 mg, day 1, single oral administration, 400 mg, N=3, geometric mean (68% range), free-base",2.16 µg/mL
same,Cmax,"[2]; po, 400 mg, day 5, multiple oral administration, 400 mg, N=3, geometric mean (68% range), free-base",2.27 µg/mL
same,half-life,"[2]; po, 400 mg, Half-life, day 1, single oral administration, 400 mg, N=3, geometric mean (68% range), free-base",3.44 h
same,AUC,"[2]; po, 600 mg",19.3 µg·h/mL
same,AUC(0-inf),"[2]; po, 600 mg",14.5 µg·h/mL
same,Tmax,"[2]; po, 600 mg",2.5 h
same,Cmax,"[2]; po, 600 mg, day 1, single oral administration, 600 mg, N=3, geometric mean (68% range), free-base",4.1 µg/mL
same,Cmax,"[2]; po, 600 mg, day 5, multiple oral administration, 600 mg, N=3, geometric mean (68% range), free-base",3 µg/mL
same,half-life,"[2]; po, 600 mg, Half-life, day 1, single oral administration, 600 mg, N=3, geometric mean (68% range), free-base",2.84 h
same,AUC,"[2]; po, 800 mg",19.4 µg·h/mL
same,AUC(0-inf),"[2]; po, 800 mg",21.2 µg·h/mL
same,Tmax,"[2]; po, 800 mg",1.75 h
same,Cmax,"[2]; po, 800 mg, day 1, single oral administration, 800 mg, N=7, geometric mean (68% range), free-base",4.97 µg/mL
same,Cmax,"[2]; po, 800 mg, day 5, multiple oral administration, 800 mg, N=6, geometric mean (68% range), free-base",4.51 µg/mL
same,half-life,"[2]; po, 800 mg, Half-life, day 1, single oral administration, 800 mg, N=7, geometric mean (68% range), free-base",2.81 h
same,Oral bioavailability (judged from plasma exposure),"[2]; patients, oral capsules",good oral bioavailability
same,"Objective response rate (Cheson criteria, independent central review, interim analysis)",[3]; 11 of 33 evaluable patients,33%
same,Clinical benefit rate,[3]; 18 of 33 patients,55%
